According to the EternaBench riboswitch data:

System: MS2 coat protein
Experiment: apparent Kd, MS2 coat protein; higher = weaker binding; RNA-MaP array; FMN 200 µM where present
Method in brief: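 The titrant was SNAP-549-labelled MS2 coat protein, run from 0.7 or 1.5 nM in doubling steps to 3 µM. It was applied to designs transcribed by stalled E. coli RNA polymerase on Illumina sequencing-chip clusters, without ligand first and then with constant ligand, in 100 mM Tris-HCl pH 7.5, 80 mM KCl, 4 mM MgCl2, BSA, DTT, yeast tRNA and Tween-20. The apparent Kd is the median of filtered per-cluster binding-curve fits, with green signal normalised to red-channel RNA signal and control-cluster median Fmax.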

[1] = designed as: OFF switch for flavin mononucleotide, no ligand
[2] = ligand present: flavin mononucleotide, designed as: OFF switch for flavin mononucleotide
[3] = designed as: ON switch for flavin mononucleotide, no ligand
[4] = ligand present: flavin mononucleotide, designed as: ON switch for flavin mononucleotide

Sequence | apparent Kd [1] | apparent Kd [2] | apparent Kd [3] | apparent Kd [4]
GGAAAACAUGAGGAUCACCCAUGUGAGGAUAUCGAUGUCCAACCACCCGUGCGGGACUCGAGAAGGCACUUGGA | 53.4 nM | 146 nM | – | –
AGCGAACAGGCUAACAUGAGGAUCACCCAUGUGGACUCAUGGUAGGAUAUCGGGAAGGAGGAAACCGAGAAGGGCCGGUGAGCC | – | – | 440 nM | 229 nM
UAGACCGAUGUUAGGAUAUCUGGUCGAGAAAGAAAAGAGAAGGAACAUGAGGAUCACCCAUGUACCCGGGUAAC | 15 nM | 19.2 nM | – | –
AUUCUUGGGCAAGGAUAUCCUGUGCGGUUCCGGCUCGUGUCUGUCACAUGAGGAUCACCCAUGUGGGAGAAGGUGCCUGCGGUC | 6.86 nM | 7.2 nM | – | –
AGCUGUGGCCGAGGAUAUCUAAAUUCUUAAAACGAAAUAUAAUCGAACAUGAGGAUCACCCAUGUAGAGAAGGCGGUCUCAGCA | 19.8 nM | 20.7 nM | – | –
GUCGGAAACGACAAAAGUAGCAUAGGAGAAGGUCCAUUAAACAUGAGGAUCACCCAUGUAAUUGGGAAGGAUAUCCUAUGCUAC | – | – | 9.27 nM | 5.84 nM
UAAUGAUAAGCAGGAUAUACUACACAUGAGGAUCACCCAUGUGUGUGAUCCACUCUCGUAUGGUAGUAGAAGGGCUCAGAGUAC | 153 nM | 80.6 nM | – | –
UGGGUAAAUGUAGGAUAUUUAUAUUAAUAAUAUGGAGAAGGACAUGAGGAUCACCCAUGUACAGGGAAUUACCCAUUUCCUCUC | 940 nM | 877 nM | – | –
CCAUUUCUGUAAGGAUAUAUAAACAUGACGAUACAUGAGGAUCACCCAUGUGUAGAAGGUACAAAUACAUAUAAUGCAAUGUUC | 14.8 nM | 13 nM | – | –
AGAAACCAAGGAUAUACAUGAGGAUCACCCAUGUUAGCGUGCAUGCCCUGCCUCAGCUGUAGAAGGUGGACGCC | 25.9 nM | 28.8 nM | – | –
GCACUUAGAGUUGAACCGUUUCUAACAUGAGGAUCACCCAUGUAGGAUAUGCUAAUAGUAUUGAAGCAGAAGGACAAUAAGUGC | 4.59 nM | 5.01 nM | – | –
UGUUGUAUUACAGGAUAUCUAGUAUUUUUUUUUAGAGAAGGGUAUUCACAUGAGGAUCACCCAUGUAUAUACGAGGAAGUUGUG | – | – | 67.1 nM | 71.1 nM
ACUUUUUAUGGACAUGAGGAUCACCCAUGUGCCUUGGGCCUCAAGGAUAUAGUAAUUGUCGUGUACUAGAAGGUGAAGCCAUUA | – | – | 77.2 nM | 27.9 nM
GGUUGGCGAGGAUAUACAUGAGGAUCACCCAUGUGGUCCUGUGGCUGGUCUUGACUUUGUAGAAGGCGCGGGUC | 49.7 nM | 55.3 nM | – | –
ACAUGAGGAUCACCCAUGUAUUUGUAGGAUAUACUCUAUUGUUUAUUACUCUAGUUAAAAUGUUUGUAGAAGGACAUUACAUGA | 6.81 nM | 7.38 nM | – | –
CGCAAGUCAGGAUAUUCGACUGGUAAAUCUGUGGAUCAGUAGGAGAAGGGACAUGAGGAUCACCCAUGUUUGUA | 29.5 nM | 35.9 nM | – | –
AAUCAGCGAGGAUAUACAGAUUCUGGGUGCGGCUCGGCGAGACAUGAGGAUCACCCAUGUAGAAGGUGCUAGCC | 37.9 nM | 43.8 nM | – | –
UGAAGAAAGUAGAAGGUAGUCUUAAAAUAGGACUAAGGAUAUACAUGAGGAUCACCCAUGUACUCCUUUAAUAUCUUUGAAAUA | 5.5 nM | 5.42 nM | – | –

Sequence | apparent Kd [1] | apparent Kd [2] | apparent Kd [3] | apparent Kd [4]
UCGAUGCUAGGAUAUACGUAUACCUCCACCGUUGAUUCCUCACAUGAGGAUCACCCAUGUAGAAGGAGCAUCUA | 79.8 nM | 137 nM | – | –
GUGGGAAUCACAGGAUAUACAUGCGCCGCUUCGUUCUACAUGAGGAUCACCCAUGUGUGGUCCGUGUAGAAGGGUGUUUGUCAC | – | – | 45.6 nM | 30.1 nM
CCGCAAAAGGAGGAUAUCGUAUCGGAUACGAUACGAGAAGGCUUUACAUGAGGAUCACCCAUGUGUCCUAGCGG | 13.7 nM | 19.2 nM | – | –
AACUCGUUAGGAUAUACCGCCAACGAUACCUCGUGAAACAUACAUGAGGAUCACCCAUGUAGAAGGAGCGAGCA | 16.9 nM | 23.3 nM | – | –
GGGCCCGGAGGAUAUACAUGAGGAUCACCCAUGUAGGGCCCGGGUAUUUUUGGGCCCUGUAGAAGGUUGGGCCC | 11.5 nM | 12.2 nM | – | –
GCAAAGCCUGACAUGAGGAUCACCCAUGUUAGAUUGUUAUGUCAGGAUAUUGUCUAGCAACUAGACAAGAAGGGAUGCUCUGCG | – | – | 744 nM | 215 nM
UUAUGAGAGCAGGAUAUCUUAUAUUUGUAUUAAAGAGAAGGGCUCACAUGAGGAUCACCCAUGUGGUCCUAGAU | 51.6 nM | 431 nM | – | –
GUAGCAUUGACAGGAUAUCCAUAUCCGAAAGGGACAUGAGGAUCACCCAUGUCGCGAAAGCGGUGGGAGAAGGGUCUAUGCUAC | – | – | 5.03 nM | 4.38 nM
UUUUUGUCAGGAUAUGAGUCGUAGAACAAUAGUACUACGUCUCAGAAGGGACAUGAGGAUCACCCAUGUGCCUC | 26 nM | 143 nM | – | –
GGAUAGGACAGAGGAUAUACGUGCUAGAGGUACUAGCAAAAUUUCCUCACAUGAGGAUCACCCAUGUAGAAGGCUGUCCUAUCG | 17 nM | 461 nM | – | –
UCCUUGUCCUGAGGAUAUCCGUGGUGACCGAAAGGAGAAGGCAGGACAUGAGGAUCACCCAUGUACCCAGAAAACGUGCAGAGA | 35.9 nM | 232 nM | – | –
AAUGUGUCAGGAUAUAGUAGACUCCUUGGAACGGUAGUCAGUUAGAAGGGACAUGAGGAUCACCCAUGUCGAGU | 19.3 nM | 19.6 nM | – | –
GGAUUUUACUAGUUUUCUAUACAUGAGGAUCACCCAUGUUUUUAGGAUAUCAGCGUGAAACACGCUGAGAAGGAAGAACAAUCC | 15.4 nM | 18.5 nM | – | –
AAUAUGUUGCAGAAGGCCAUGUUGUGGUAGUACCUCAUGACAUGAGGAUCACCCAUGUCUGUGUUGGAGGAUAUGCAAUAUAUU | 7.24 nM | 12.3 nM | – | –
GUCGUGAGACAGGAUAUCCAAUCUAAACACGAGGGAGAAGGGUCUACAUGAGGAUCACCCAUGUGGUCUCAAAA | 17.6 nM | 21.7 nM | – | –
GUCGGGAUUACAUGAGGAUCACCCAUGUCAGAACGGGCAGUUAGAAGGUGCCAUUAGGGAGAGGGUAAGGAUAUAAUUUUUGGC | – | – | 12 nM | 10.4 nM
GUAGAGUCAGGAUAUACAAGAUCGAAAGAUCGAAGAUUUAUACAUGAGGAUCACCCAUGUAGAAGGGACUCUAC | 14.4 nM | 16.9 nM | – | –
AGUAUUGUAGGGUAUCCAACAUGAGGAUCACCCAUGUACCAGAGAAGGACCCGUGCAUUGCUCGGGUAGGAUAUCUGCGCAUCA | 19.4 nM | 172 nM | – | –
